Hits are enriched below; roughly 4.1% of the tested compounds scored in any of these assays.
MEKK2 WT-MEK5 = raises or lowers MEK5 binding to wildtype human MEKK2 PB1 domain | binding response (% of control), % at 10 µM | bead flow cytometry, Alexa488-MEK5 binding to MEKK2 WT; actives lie on both sides | 290,000 compounds, 1.1% hits | Q9Y2U5; in the data active = binding response below about 67% or above about 130%; inconclusive = no clear call, values can overlap the other calls; inactive = in between
MEKK3 PB1 HTS = MEKK3-MEK5 PB1 interaction, increase or decrease. Q99759. bead-based flow cytometry, Alexa488-MEK5 binding to MEKK3; actives lie on both sides; 0 = blocked by unlabeled MEK5, 100 = vehicle. binding response (% of control), % at 10 µM. 290,000 compounds, 1.4% hits;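 active = binding response more than 3 SD above or below the average of its plate-row segment, actives on both sides; inconclusive = wells at one plate position flagged as instrument error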;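 also: Alexa488 bead fluorescence after subtracting the streptavidin-only scavenger bead signal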
Target sequence (Q99759 whole entry, looked up): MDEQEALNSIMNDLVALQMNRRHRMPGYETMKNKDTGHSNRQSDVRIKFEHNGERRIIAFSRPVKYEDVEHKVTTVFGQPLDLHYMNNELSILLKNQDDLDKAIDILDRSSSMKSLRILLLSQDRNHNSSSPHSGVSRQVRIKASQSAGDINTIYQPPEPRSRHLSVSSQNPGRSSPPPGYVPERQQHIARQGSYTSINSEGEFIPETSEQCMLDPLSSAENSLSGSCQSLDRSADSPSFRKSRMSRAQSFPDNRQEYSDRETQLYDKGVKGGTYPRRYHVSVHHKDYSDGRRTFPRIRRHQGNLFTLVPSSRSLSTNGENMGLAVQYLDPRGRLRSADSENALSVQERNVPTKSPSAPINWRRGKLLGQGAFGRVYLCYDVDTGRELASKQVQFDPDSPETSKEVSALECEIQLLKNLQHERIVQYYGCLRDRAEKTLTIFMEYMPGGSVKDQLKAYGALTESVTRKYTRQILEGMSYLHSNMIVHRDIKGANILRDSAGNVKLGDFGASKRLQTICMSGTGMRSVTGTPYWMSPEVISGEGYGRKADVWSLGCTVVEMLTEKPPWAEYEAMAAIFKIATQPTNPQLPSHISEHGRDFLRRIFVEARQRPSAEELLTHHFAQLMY
MEKK2 mut-MEK5 = signal of MEK5 binding to mutant human MEKK2 PB1 domain | bead flow cytometry, Alexa488-MEK5 binding to MEKK2 mutant | percent response, % at 10 µM | AID 1530 | 290,000 compounds, 0.35% hits; in the data active = percent response above about 24%, passing the limit was not always enough
NS3 helicase inh = blocks Hepatitis C virus NS3 helicase unwinding; NS3 helicase DNA unwinding, Cy5 molecular beacon fluorescence; inhibition, % at 10.9 µM; 290,000 compounds, 0.56% hits;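 active = inhibition above the mean of all tested compounds plus 3 SD, set per campaign, cut at about 35% in these data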;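 also: 0% = DMSO wells and 100% = thioflavine S control wells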
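assay system = NS3 helicase fragment of HCV | buffer or medium = MOPS pH 6.5, MgCl2, DTT, Tween20, BSA | timing = 60 min unwinding reaction at 25 °C after ATP addition | signal = Cy5 beacon fluorescence read at start and 1 h | read-out basis = % inhibition of unwinding | control set = low DMSO, high thioflavine S at 110 µM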
T cruzi inh = blocks replication of Trypanosoma cruzi. T. cruzi beta-gal in NIH3T3, luminescence, 90 h. inhibition, % (no concentration beside the values). 300,000 compounds, 1.4% hits;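 active = mean inhibition across valid replicates above about 55%, limit read from the data; inconclusive = mean below that limit but half or more replicates reach it; inactive = mean below it, under half of replicates reach it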;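 also: signal also drops with host cell toxicity which is not excluded here; 0% = plate median of DMSO wells and 100% = zero luminescence signal; higher percent means less beta-gal luminescence so fewer parasites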
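compound dosing = single 50 nL compound addition per well in DMSO | material = NIH/3T3 host cells with β-galactosidase reporter T. cruzi | input = 5,000 host fibroblasts per well | timing = ≥90 h infection period, 3 h prior cell attachment | read-out basis = percent inhibition of parasite-derived β-gal signal | detection = GalScreen β-gal luminescence, detergent lysis, 60 min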
FID counter = counter-screen for HCV NS3 helicase inhibitors: DNA intercalator displacement; DNA fluorescent intercalator displacement, fluorescence; inhibition, % at 7.9 µM; 290,000 compounds, 0.17% hits; AID 1845; in the data active = inhibition above about 37%;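 also: 0% = vehicle and 100% = reference compound; higher means more ethidium bromide displaced from hairpin DNA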
MEKK2wt confirm = raises or lowers MEK5 binding to wildtype human MEKK2, retest | shares compounds with MEKK3 PB1 HTS | bead flow cytometry, Alexa488-MEK5 binding to MEKK2 WT; actives lie on both sides | binding response (% of control), % at 10 µM | 5,900 compounds, 2.4% hits; in the data active = binding response below about 16% or above about 210%; inactive = in between
MEKK2mut-MEK5 = signal of MEK5 binding to mutant human MEKK2, retest; shares compounds with MEKK3 PB1 HTS; bead flow cytometry, Alexa488-MEK5 binding to MEKK2 mutant; percent response, % at 10 µM; 5,900 compounds, 2% hits; AID 1893; in the data active = percent response mostly above about 71%, no sharp cut-off; inactive = mostly below about 38%;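 also: higher means compound restores mutant binding toward wildtype level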
MEKK3 confirm = MEKK3-MEK5 PB1 inhibition, single concentration confirmation. binding response (% of control), % at 10 µM. bead flow cytometry, Alexa488-MEK5 binding to MEKK3; stronger effect = lower value. shares compounds with MEKK3 PB1 HTS. 5,900 compounds, 1.8% hits;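 active = binding response below 72% of control, or above a set upper limit, though filed actives all read lower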;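 also: 100% = DMSO only wells and 0% = binding blocked by excess unlabeled MEK5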
The depositor's hits bear a star; ? = inconclusive; . = no result given; [ ] = another dose, or the depositor's remark.

SMILES	MEKK2 WT-MEK5	MEKK3 PB1 HTS	MEKK2 mut-MEK5	NS3 helicase inh	T cruzi inh	FID counter	MEKK2wt confirm	MEKK2mut-MEK5	MEKK3 confirm
CCOC(=O)c1c(NC(=O)c2ccc(N3C(=O)[C@@H]4[C@H](C3=O)[C@H]3C=C[C@@H]4C3)cc2)sc2c1CCCC2	108.0	145.0*	0.0	4.2	33.2	-0.6	97.0	-4.0	100.0
CCN(CC(=O)NCc1cccs1)C(=O)/C=C/c1cccc(Cl)c1Cl	.	.	.	.	0.3	.	.	.	.
COc1ccc(C(CCN2CCCCC2)c2c(OC)cc(OC)c3c(-c4ccccc4)cc(=O)oc23)cc1 (stereo unspecified)	182.0*	106.0	26.0*	.	42.5	.	153.0	22.0	106.0
CN(C)C(=O)N1CCC(C(=O)NCc2ccccc2)CC1	-2.0*[inhibitor]	1.0*[inhibitor]	-20.0	0.0	-16.1	-0.3	96.0	-5.0	98.0
Cc1ccc(CN2CCN(Cc3cccn3-c3ccccn3)CC2CCO)o1 (stereo unspecified)	108.0	103.0	15.0	9.9	-11.5	-0.4	.	.	.
Cc1cc2cc(CN(CCN(C)C)C(=S)NCc3ccco3)c(=O)[nH]c2cc1C	160.0*	84.0	8.0	-54.8	21.3	17.1	118.0	8.0	103.0
Cc1cc(N/N=C/c2cccc(F)c2)nc(NCc2ccccc2)n1	140.0*	96.0	25.0	-72.0	22.6	5.1	138.0	26.0	106.0
Cc1ccc(NC(=O)CSc2nnc(Cc3csc(C)n3)o2)c(C)c1	.	.	.	.	1.7	.	.	.	.
CN1CC=C2C(C#N)=C(N)C(C#N)(C#N)[C@H](c3cccc(Cl)c3)C2C1 (stereo partly specified)	111.0	107.0	15.0	2.3	2.3	3.3	.	.	.
O=C(NC(NC(=S)Nc1ccc(Cl)cc1Cl)C(Cl)(Cl)Cl)c1cccc([N+](=O)[O-])c1 (stereo unspecified)	145.0*	141.0*	14.0	20.7	73.9*	12.2	131.0	17.0	111.0
COc1cccc(Nc2nc(-c3sc(NC(=O)CC(C)C)nc3C)cs2)c1	109.0	105.0	2.0	1.8	-11.2	3.4	.	.	.
COc1ccccc1NC(=O)CSc1nc(N)c(C#N)cc1C#N	109.0	130.0*	0.0	-3.0	-7.8	-2.2	104.0	14.0	105.0
CCOC(=O)c1ccc2c(c1)n(CC)c(/C=C/N(C)c1ccccc1)[n+]2CC	101.0	98.0	-1.0	-15.2	37.4	3.0	.	.	.
O=S(=O)(Cc1ccccc1)NCCc1cccc(Cl)c1	108.0	108.0	6.0	-0.9	-0.7	-11.2	.	.	.
C=CCc1ccc(OCCOc2ccc(/C=N/n3cnnc3)cc2OCC)c(OC)c1	116.0	111.0	27.0*	-2.5	38.2	-25.1	101.0	-7.0	104.0
COC(=O)c1cc(Br)cn1S(=O)(=O)c1ccccc1	107.0	106.0	8.0	6.8	12.4	-9.1	.	.	.
COc1ccccc1-c1cc(C(=O)NC2CCN(C)CC2)c2ccc(Cl)c(C)c2n1	155.0*	105.0	28.0*	-43.9	59.2*	30.9	132.0	25.0	108.0
COc1ccc(-c2nsc(SCC(=O)NCC3CCCO3)n2)cc1 (stereo unspecified)	81.0	73.0*[inhibitor]	-3.0	-2.1	-6.5	-10.8	100.0	1.0	101.0
COc1cc(OC)c(C(=O)OCC(=O)N2CCOCC2)cc1OC	97.0	99.0	-4.0	-10.8	-6.4	-1.4	.	.	.
COc1cc(NS(=O)(=O)c2ccc(NC(=O)/C=C/C(=O)O)cc2)nc(OC)n1	105.0	102.0	0.0	21.0	0.0	-4.5	.	.	.
COC(=O)C1CCN(C(=O)COC(=O)c2oc3ccc(OC)cc3c2C)CC1	104.0	104.0	-1.0	-2.8	-16.1	-17.9	.	.	.
CC1CC(C)CN(C(=O)COC(=O)CCCN2C(=O)c3cccc4cccc(c34)C2=O)C1 (stereo unspecified)	105.0	101.0	7.0	-17.3	-5.0	-44.0	.	.	.
Cc1cccc(OCC(O)Cn2c(=N)n(Cc3ccccc3)c3ccccc32)c1 (stereo unspecified)	116.0	95.0	-2.0	-48.7	19.1	23.6	.	.	.
COC(=O)c1ccc(CSc2nnc(NC(C)C)s2)o1	84.0	71.0*[inhibitor]	-2.0	-3.8	-11.6	0.9	108.0	0.0	101.0
N#C/C(=C(/O)c1ccc(Cl)cc1)c1nc2ccccc2[nH]1	97.0	97.0	-1.0	9.5	-3.5	-4.3	.	.	.
SMILES	MEKK2 WT-MEK5	MEKK3 PB1 HTS	MEKK2 mut-MEK5	NS3 helicase inh	T cruzi inh	FID counter	MEKK2wt confirm	MEKK2mut-MEK5	MEKK3 confirm
COc1ccccc1-c1ccc(SCc2ccccc2)nn1	79.0	73.0*[inhibitor]	-3.0	-7.2	17.1	-11.7	98.0	-3.0	101.0
CCC(=O)/C=C1/Sc2ccc(OC)cc2N1CC	95.0	92.0	-2.0	-5.8	18.8	1.3	.	.	.
CCCn1c2ccccc2c2cnn(CC(=O)NCCCN3C(C)CCCC3C)c(=O)c21 (stereo unspecified)	121.0	101.0	9.0	-6.1	6.9	11.9	.	.	.
Cn1c(OCc2cccnc2)nc2c1c(=O)n(Cc1ccc(F)cc1)c(=O)n2C	78.0	71.0*[inhibitor]	-30.0	-1.0	7.4	-13.5	99.0	-2.0	104.0
Cc1cccc(NC(=O)[C@H](Cc2c[nH]c3ccccc23)NC(=O)[C@@H]2Cc3ccccc3CN2)c1	112.0	102.0	6.0	-129.0	12.9	8.4	.	.	.
O=C(Nc1ccc(Cl)cc1)NC1CCCCC1Cc1ccco1 (stereo unspecified)	46.0*[inhibitor]	69.0*[inhibitor]	-9.0	9.8	23.3	-2.5	112.0	18.0	105.0
COc1ccc(-c2nnc(OCc3ccccc3)c3ccccc23)cc1	104.0	129.0*	0.0	-8.9	19.5	-11.0	110.0	9.0	110.0
CCC(=O)Nc1cccc(NC(=S)NC(=O)c2ccccc2C)c1	106.0	107.0	0.0	4.1	-1.4	-7.7	.	.	.
COc1ccc(C2CC(=O)C(C(c3ccc(O)cc3)C3C(=O)CC(c4ccc(OC)cc4)CC3=O)C(=O)C2)cc1 (stereo unspecified)	85.0	97.0	-6.0	14.8	6.6	-13.8	.	.	.
O=C(/C=C/c1ccc([N+](=O)[O-])s1)N1CCCCC1	104.0	103.0	5.0	14.7	0.1	-1.9	.	.	.
Cc1ccc(OCc2ccc(C#N)cc2)c(C(=O)c2cc(C#N)c(=O)n(C3CC3)c2)c1	115.0	107.0	52.0*	2.8	-11.6	2.6	101.0	-15.0	98.0
COc1cccc2cc(C(=O)NCC3CCCO3)c(=O)oc12 (stereo unspecified)	.	.	.	0.5	-4.8	-1.5	.	.	.
O=c1cc(-c2ccc(F)cc2)oc2ccccc12	2.0*[inhibitor]	2.0*[inhibitor]	2.0	7.8	-2.9	-10.9	99.0	6.0	104.0
O=c1c2cc(NC(=S)NC3CCN(Cc4ccccc4)CC3)ccc2nc2n1CCCCC2	88.0	86.0	-13.0	-27.1	38.4	9.2	.	.	.
